The text below walks through data of PubChem BioAssay AID602222 (Southern Research Specialized Biocontainment Screening …, 2012).

The assay has as its target M18 aspartyl aminopeptidase (Plasmodium falciparum 3D7). Put plainly: PfM18AAP aminopeptidase inhibitors, dose response, biochemical, QFRET, H-Glu-NHMec substrate, set 1 (AID 602222). Particulars: recombinant PfM18AAP, H-Glu-NHMec fluorogenic substrate cleavage; for inhibition: at 100 µM (top of the series). Summed up: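 Times: 90 min reaction at room temperature; Material: PFM18AAP, purified recombinant M18 aspartyl aminopeptidase of Plasmodium falciparum; Amount: enzyme 5 µg/mL final; Compound: 10 concentrations, 1:2 steps, top 100 µM; Benchmarks: full reaction and no-enzyme wells; Signal: NHMec release measured fluorometrically; Also added: H-Glu-NHMec substrate, 0.1 mM final; Repeats: triplicate.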

Activity calls are given as the source filed them.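 Rule for the calls: active = inhibition of 30% or more at any tested concentration; inactive = the rest.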

As for `CN1CCN(CCCc2ccc(O)c(O)c2)CC1`, the IC50 (as a rule, the midpoint of a concentration-inhibition curve) was 13.3 µM.
For the compound `Oc1ccc(-c2csc(Nc3ncccn3)n2)cc1O`, the IC50 is 6.43 µM.
Regarding `Oc1ccc(CCNc2c3ccccc3nc3ccccc23)cc1O`, the IC50 is 4.3 µM.
Turning to `COc1ccc(CCNC(c2ccccc2)c2ccccc2)cc1OC`, the inhibition entry was “inactive”.
As for `Oc1ccc(-c2csc(NC3CCCC3)n2)cc1O`, the IC50 is 13.1 µM.
With `Oc1ccc(CCNc2ccnc3ccccc23)cc1O`, the IC50 was 7.33 µM.
In the case of `CCc1ccc(NC(=O)Cc2nc(-c3ccc(O)c(O)c3)cs2)cc1`, the IC50 was 16.6 µM.
As to `COc1ccc(CCCN2CCN(C)CC2)cc1OC`, the inhibition result was “inactive”.
As to `CN1CCN(CCc2ccc(O)c(O)c2)CC1`, the IC50 is 27.1 µM.
For `CN1CCN(c2nc(-c3ccc(O)c(O)c3)cs2)CC1`, the IC50 is 9.37 µM.
